Laboratory results taken from ChEMBL document CHEMBL1140037, “Effect of cathepsin K inhibitors on bone resorption” (J Med Chem, 2008).
Activity calls are given as the source filed them. The calls are words filed in the database; no cut-off is given here.

Key:
[1] = Half life in Sprague-Dawley rat at 1 mg/mL/kg, iv; assay type: ADME, organism-based; settings: in vivo
[2] = Ratio of drug level in bone marrow to serum in po dosed Sprague-Dawley rat; assay type: ADME, organism-based; settings: in vivo
Procedure, shortened: (§1)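 Rats dosed orally with 100 mg/kg once daily for 11 days. Compound concentration in bone marrow and serum measured 25 h after the final dose on day 11. BM/serum ratio calculated from the two concentrations.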

[3] = Drug level in Sprague-Dawley rat serum at 100 mg/kg/day, po for 11 days measured on 25 hrs after final administration; assay type: ADME, organism-based; design: route oral; settings: read-out: Drug uptake; procedure, shortened: as §1
Cathepsin K [4] = target: T1, Cathepsin K (Rattus norvegicus, UniProt O35186); assay: Inhibition of rat recombinant cathepsin K expressed in Sf21 cells by fluorescence assay
T1 sequence (O35186 whole entry): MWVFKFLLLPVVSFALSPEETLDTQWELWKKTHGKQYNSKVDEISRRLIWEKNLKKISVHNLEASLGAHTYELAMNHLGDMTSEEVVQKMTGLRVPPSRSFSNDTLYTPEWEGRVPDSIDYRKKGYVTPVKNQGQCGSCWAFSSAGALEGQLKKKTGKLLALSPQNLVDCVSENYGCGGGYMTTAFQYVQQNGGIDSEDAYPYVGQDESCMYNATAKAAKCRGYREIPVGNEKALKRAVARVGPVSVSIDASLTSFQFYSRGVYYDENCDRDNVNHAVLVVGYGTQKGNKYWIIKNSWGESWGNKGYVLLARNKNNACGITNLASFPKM

Procathepsin L = Procathepsin L (Homo sapiens, UniProt P07711); assay: Inhibition of human recombinant cathepsin L by fluorescence assay
Sequence of Procathepsin L (P07711 whole entry): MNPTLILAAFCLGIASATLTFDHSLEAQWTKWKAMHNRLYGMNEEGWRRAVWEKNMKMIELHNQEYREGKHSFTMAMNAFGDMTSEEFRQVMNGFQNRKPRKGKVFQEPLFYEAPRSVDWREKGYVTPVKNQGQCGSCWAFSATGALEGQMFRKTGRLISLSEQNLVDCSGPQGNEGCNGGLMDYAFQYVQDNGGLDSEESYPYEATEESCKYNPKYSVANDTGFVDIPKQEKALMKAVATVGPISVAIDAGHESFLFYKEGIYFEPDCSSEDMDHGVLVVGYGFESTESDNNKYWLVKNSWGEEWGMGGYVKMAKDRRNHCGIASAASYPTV
Procedure, shortened: (§2)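 Recombinant human cathepsins K, L and S, inhibition read in a fluorescence assay; IC50 values reported.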

Cathepsin K [5] = target: T2, Cathepsin K (Homo sapiens, UniProt P43235); assay: Inhibition of human recombinant cathepsin K by fluorescence assay; procedure, shortened: as §2
T2 sequence (P43235 whole entry): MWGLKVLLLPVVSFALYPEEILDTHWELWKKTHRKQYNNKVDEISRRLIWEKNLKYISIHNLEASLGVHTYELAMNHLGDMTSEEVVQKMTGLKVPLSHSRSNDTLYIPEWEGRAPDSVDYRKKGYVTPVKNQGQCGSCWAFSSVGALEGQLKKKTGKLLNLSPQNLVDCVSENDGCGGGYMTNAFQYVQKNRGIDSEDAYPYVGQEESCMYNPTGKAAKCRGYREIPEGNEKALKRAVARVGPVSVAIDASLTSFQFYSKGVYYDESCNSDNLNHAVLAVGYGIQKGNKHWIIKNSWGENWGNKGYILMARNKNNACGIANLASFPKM

[6] = Volume of distribution at steady state in Sprague-Dawley rat at 1 mg/mL/kg, iv; assay type: ADME, organism-based; settings: in vivo, read-out: Vdss
[7] = Plasma clearance in Sprague-Dawley rat at 1 mg/mL/kg, iv; assay type: ADME, organism-based
[8] = Bioavailability in Sprague-Dawley rat at 3 mg/5 mL/kg, po; assay type: ADME, organism-based; settings: in vivo
Rattus norvegicus [9] = assay: Antibone resorptive activity in Sprague-Dawley rat assessed as inhibition of cathepsin K-mediated C-terminal telopeptidase of type 1 collagen degradation at 100 mg/kg/day, po for 11 days measured on 24 hrs after final administration by RatLaps ELISA; assay type: functional; design: scale not given: the % may be the effect or the level left
Procedure, shortened: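 Intact rats dosed orally with 100 mg/kg once daily for 11 days. Urine collected for 24 h after the final dose on day 11; CTx measured by RatLaps ELISA. Inhibition expressed as percentage of vehicle-treated controls.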

[10] = Drug level in Sprague-Dawley rat bone marrow at 100 mg/kg/day, po for 11 days measured on 25 hrs after final administration; assay type: ADME, organism-based; design: route oral; settings: read-out: Drug uptake; procedure, shortened: as §1
Cathepsin S = Cathepsin S (Homo sapiens, UniProt P25774); assay: Inhibition of human recombinant cathepsin S by fluorescence assay; procedure, shortened: as §2
Sequence of Cathepsin S (P25774 whole entry): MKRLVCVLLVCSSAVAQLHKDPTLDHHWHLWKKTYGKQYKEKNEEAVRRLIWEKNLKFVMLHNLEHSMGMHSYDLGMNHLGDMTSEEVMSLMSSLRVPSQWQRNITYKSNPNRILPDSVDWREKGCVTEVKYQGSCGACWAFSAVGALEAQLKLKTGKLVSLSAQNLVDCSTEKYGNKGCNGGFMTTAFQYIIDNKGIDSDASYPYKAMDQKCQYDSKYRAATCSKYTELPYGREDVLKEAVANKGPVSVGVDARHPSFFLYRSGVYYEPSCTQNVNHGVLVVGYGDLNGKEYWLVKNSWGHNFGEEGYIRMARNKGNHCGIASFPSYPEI

[11] = Volume of distribution at steady state in Sprague-Dawley rat at 4 umol/mL/kg, iv; assay type: ADME, organism-based; settings: in vivo, read-out: Vdss
Procedure, shortened: (§3)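 Male Sprague-Dawley rats, cassette dosing, iv and oral. Plasma levels by LC-MS/MS. Half-life is the noncompartmental terminal elimination estimate. Clearance, steady-state volume of distribution and bioavailability derived from the profiles.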

[12] = (§4) Bioavailability in Sprague-Dawley rat at 10 umol/5 mL/kg, po; assay type: ADME, organism-based; settings: Sprague-Dawley, in vivo, 10 umol/5 mL/kg; procedure, shortened: as §3
[13] = Plasma clearance in Sprague-Dawley rat at 4 umol/mL/kg, iv; assay type: ADME, organism-based; procedure, shortened: as §3
[14] = Half life in Sprague-Dawley rat at 4 umol/mL/kg, iv; assay type: ADME, organism-based; settings: in vivo; procedure, shortened: as §3
Rattus norvegicus [15] = assay: as §4; assay type: ADME, organism-based; settings: in vivo; procedure, shortened: as §3
Cynomolgus monkey [16] = assay: Antibone resorptive activity in cynomolgus monkey assessed as reduction of C-terminal telopeptidase of type 1 collagen degradation at 2 mg/kg/day, po measured before 8 hrs after 7 days of administration by CrossLaps ELISA; assay type: functional, organism-based; settings: Macaca fascicularis
Procedure, shortened: (§5)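 Cynomolgus monkeys given 2 mg/kg orally once daily for 14 days. CTx measured by CrossLaps ELISA before and 8 h after dosing on day 1 and on days 7 and 14, and at 24 h after the first dose. Vehicle group run in parallel to allow for daily CTx fluctuation. Means and SEM, n = 4, 5; t-test against vehicle control.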

Cynomolgus monkey [17] = assay: Antibone resorptive activity in cynomolgus monkey assessed as reduction of C-terminal telopeptidase of type 1 collagen degradation at 2 mg/kg/day, po measured after 8 hrs after 7 days of administration by CrossLaps ELISA; assay type: functional, organism-based; settings: Macaca fascicularis; procedure, shortened: as §5
Cynomolgus monkey [18] = assay: Antibone resorptive activity in cynomolgus monkey assessed as reduction of C-terminal telopeptidase of type 1 collagen degradation at 2 mg/kg/day, po measured after 24 hrs after first administration by CrossLaps ELISA; assay type: functional, organism-based; settings: Macaca fascicularis; procedure, shortened: as §5
Cynomolgus monkey [19] = assay: Toxicity in cynomolgus monkey at 2 mg/kg/day, po for 14 days; assay type: organism-based, Macaca fascicularis; design: route oral; settings: in vivo, 336 h
Cynomolgus monkey [20] = assay: Antibone resorptive activity in cynomolgus monkey assessed as reduction of C-terminal telopeptidase of type 1 collagen degradation at 2 mg/kg/day, po measured before 8 hrs after first administration by CrossLaps ELISA; assay type: functional, organism-based; settings: Macaca fascicularis; procedure, shortened: as §5
Cynomolgus monkey [21] = assay: Antibone resorptive activity in cynomolgus monkey assessed as reduction of cathepsin K-mediated C-terminal telopeptidase of type 1 collagen degradation at 2 mg/kg/day, po measured after 8 hrs after 14 days of administration by CrossLaps ELISA; assay type: functional, organism-based; settings: Macaca fascicularis; procedure, shortened: as §5
Cynomolgus monkey [22] = assay: Antibone resorptive activity in cynomolgus monkey assessed as reduction of C-terminal telopeptidase of type 1 collagen degradation at 2 mg/kg/day, po measured before 8 hrs after 14 days of administration by CrossLaps ELISA; assay type: functional, organism-based; settings: Macaca fascicularis; procedure, shortened: as §5

Structure (SMILES) | half-life [1] [h] | Drug uptake [2] | concentration at 25 h [3] [nM] | IC50 (Cathepsin K [4]) [nM] | IC50 (Procathepsin L) [nM] | IC50 (Cathepsin K [5]) [nM] | Vd [6] [L/kg] | clearance [7] [mL/min/kg] | bioavailability [8] [%] | Activity (Rattus norvegicus [9]) [%] | concentration at 25 h [10] [nM] | IC50 (Cathepsin S) [nM] | Vd [11] [L/kg] | bioavailability [12] [%] | clearance [13] [mL/min/kg] | half-life [14] [h] | further results
COc1ccc2c(c1)C1(CCNCC1)C(=O)N2Cc1cc2cnc(C#N)nc2n1CC(C)(C)C | 4.9 | 159 | 288 | 44 | > 1000 | < 1 | 73.6 | 182 | 29 | 68 | 45800 | > 1000 | – | – | – | – | –
CC(C)(C)Cn1c(CN2C(=O)C3(CCNCC3)c3cc(F)ccc32)cc2cnc(C#N)nc21 | 6.6 | 99 | 1200 | 78 | – | – | 78.4 | 132 | 36 | 36.2 | 119000 | – | – | – | – | – | –
CCCN1C(=O)NC2(CCN(Cc3cc4cnc(C#N)nc4n3CC(C)(C)C)CC2)C1=O | – | 1.5 | 545 | – | > 1000 | < 1 | – | – | – | 11.3 | 832 | > 1000 | 6.7 | 58 | 45 | 1.9 | –
CC(C)(C)Cn1c(CN2C(=O)NC3(CCNCC3)C2=O)cc2cnc(C#N)nc21 | – | – | – | 76 | > 1000 | < 1 | – | – | – | – | – | > 1000 | 59.2 | – | 245 | 3.3 | Activity (Rattus norvegicus [15]): Not Active
CC(C)(C)Cn1c(CN2C(=O)CC3(CCNCC3)C2=O)cc2cnc(C#N)nc21 | 4.7 | 34.9 | 960 | 30 | – | – | 97.2 | 238 | 98 | 73.2 | 33500 | – | – | – | – | – | Activity (Cynomolgus monkey [16]): Active; Activity (Cynomolgus monkey [17]): Active; Activity (Cynomolgus monkey [18]): Active; Activity (Cynomolgus monkey [19]): Non-toxic; Activity (Cynomolgus monkey [20]): Active; Activity (Cynomolgus monkey [21]): Active; Activity (Cynomolgus monkey [22]): Active
CN1C(=O)NC2(CCN(Cc3cc4cnc(C#N)nc4n3CC(C)(C)C)CC2)C1=O | – | 4.7 | 64 | 12 | – | – | – | – | – | 6.8 | 302 | – | 4.3 | 144 | 35 | 1.4 | –
CCCN1CCC2(CC1)NC(=O)N(Cc1cc3cnc(C#N)nc3n1CC(C)(C)C)C2=O | – | 132 | 133 | 27 | – | – | – | – | – | 89.9 | 17600 | – | 17.3 | 49 | 85 | 2.8 | –
CC(C)(C)Cn1c(CN2CCC3(CC2)NC(=O)NC3=O)cc2cnc(C#N)nc21 | – | 0.7 | 557 | – | > 1000 | < 1 | – | – | – | -7.9 | 381 | > 1000 | 5.9 | 42 | 78.3 | 1.6 | –
